Experimental findings from ChEMBL document CHEMBL1121685, “Development of new mitomycin C and porfiromycin analogues” (J Med Chem, 1981) are described below.

The test system of data set [1] is Mus musculus. Nature of the data set: Effect of compound on total white blood cell count in BDG1 male mice, after intraperitoneal administration at a dose of 51 mg/kg on day 3. The class given is functional. In outline: (§1)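 Single ip dose given on day 0 to BDG₁ male mice. Total white blood cell count measured on days 3, 5 and 7, expressed as % change from control. Highest dose was at the LD₅₀, or at twice the optimal dose where so footnoted. Significance reported at p ≤ 0.05 and p ≤ 0.01. D marks death of one or more mice.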

Data set [2] has as its system Mus musculus. Nature of the data set: Effect of compound on total white blood cell count in BDG1 male mice, after intraperitoneal administration at a dose of 68.0 mg/kg on day 7. The data set is classed as functional. In outline:
as §1

The test system of data set [3] is Mus musculus. Nature of the data set: Effect of compound on total white blood cell count in BDG1 male mice, after intraperitoneal administration at a dose of 51 mg/kg on day 5. The data set is classed as functional. In outline: as §1
Data set [4] has as its system Mus musculus. Nature of the data set: Effect of compound on total white blood cell count in BDG1 male mice, after intraperitoneal administration at a dose of 51 mg/kg on day 7. The data set is classed as functional. In outline:
as §1

Data set [5] concerns Mus musculus. Nature of the data set: Effect of compound on total white blood cell count in BDG1 male mice, after intraperitoneal administration at a dose of 68.0 mg/kg on day 5. The data set is classed as functional. In outline: as §1
Data set [6] has as its system Mus musculus. Nature of the data set: Effect of compound on total white blood cell count in BDG1 male mice, after intraperitoneal administration at a dose of 68.0 mg/kg on day 3. The data set is classed as functional. In outline:
as §1

Data set [7] has as its system Mus musculus. Nature of the data set: Antitumor activity against P-388 murine leukemia cells in CDF1 female mice after intraperitoneal administration at the specified optimal dose of 12.8 mg/kg. The data set is classed as functional.
Data set [8] in a line: Therapeutic ratio is expressed as ratio of optimal dose and minimum effective dose. The data set is classed as ADME. The note with it: mouse; read-out: TR. In outline:
(§2)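 10⁶ P-388 ascites cells implanted ip in CDF₁ female mice. Six mice per dose, 10 saline-injected controls, and a concurrent mitomycin C reference group. %T/C = median survival time of treated/control × 100. MED is the lowest dose giving %T/C > 125. Therapeutic ratio = optimal dose/MED.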

In data set [9] the test system is Mus musculus. Nature of the data set: Effect of compound on total white blood cell count in BDG1 male mice, after intraperitoneal administration at a dose of 1.7 mg/kg on day 3. The data set is classed as functional. In outline: (§3)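 BDG₁ male mice received a single ip dose on day 0. The dose series topped out at the LD₅₀ level, or at twice the optimal dose for some agents. Total white blood cell count was taken on days 3, 5 and 7 and expressed as % change from untreated controls. Significance was set at p ≤ 0.05 or p ≤ 0.01.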

For data set [10], the system named is Mus musculus. Kind of data set: Minimum effective dose that show activity against P-388 murine leukemia cells in CDF1 female mice, after intraperitoneal administration (optimal dose is 3.2 mg/kg). The data set is classed as functional. The following applies: P388, ip, read-out: MED. In outline:
as §2

The subject of data set [11] is Mus musculus. Nature of the data set: Effect of compound on total white blood cell count in BDG1 male mice, after intraperitoneal administration at a dose of 1.3 mg/kg on day 3. The data set is classed as functional. In outline:
as §3

For data set [12], the system named is Mus musculus. Nature of the data set: Effect of compound on total white blood cell count in BDG1 male mice, after intraperitoneal administration at a dose of 1.7 mg/kg on day 7. The data set is classed as functional. In outline:
as §3

Data set [13] relates to Mus musculus. Nature of the data set: Effect of compound on total white blood cell count in BDG1 male mice, after intraperitoneal administration at a dose of 0.96 mg/kg on day 3. The data set is classed as functional. In outline:
as §3

In data set [14] the test system is Mus musculus. Kind of data set: Effect of compound on total white blood cell count in BDG1 male mice, after intraperitoneal administration at a dose of 1.7 mg/kg on day 5. The class given is functional. In outline:
as §3

Data set [15] has as its system Mus musculus. Nature of the data set: Effect of compound on total white blood cell count in BDG1 male mice, after intraperitoneal administration at a dose of 0.96 mg/kg on day 5. The data set is classed as functional. In outline:
as §3

For data set [16], the species on record is Mus musculus. Nature of the data set: Half-wave potential produced by the compound at their optimal dose. The class given is functional. Further details: unit not given here.
The subject of data set [17] is Mus musculus. Kind of data set: Antitumor activity against P-388 murine leukemia cells in CDF1 female mice after intraperitoneal administration at the specified optimal dose of 3.2 mg/kg. The class given is functional.
The subject of data set [18] is Mus musculus. Kind of data set: Effect of compound on total white blood cell count in BDG1 male mice, after intraperitoneal administration at a dose of 1.3 mg/kg on day 7. The data set is classed as functional. In outline:
as §3

For data set [19], the system named is Mus musculus. Kind of data set: Effect of compound on total white blood cell count in BDG1 male mice, after intraperitoneal administration at a dose of 1.3 mg/kg on day 5. The class given is functional. In outline:
as §3

For data set [20], the species on record is Mus musculus. Kind of data set: Degree of leukopenia produced by compound is assessed form Percent change in white cells on days 5. The class given is functional. In outline: as §3
The subject of data set [21] is Mus musculus. Nature of the data set: Effect of compound on total white blood cell count in BDG1 male mice, after intraperitoneal administration at a dose of 0.96 mg/kg on day 7. The class given is functional. In outline:
as §3

Data set [22] concerns Mus musculus. Nature of the data set: Activity of compound dose of 0.5 mg/kg/day against Murine B-16 Melanocarcinoma in mice. The class given is functional.
For data set [23], the system named is Mus musculus. Kind of data set: Activity of compound dose of 4 mg/kg/day against Murine B-16 Melanocarcinoma in mice. The class given is functional.
Data set [24] has as its system Mus musculus. Nature of the data set: Activity of compound dose of 1 mg/kg/day against Murine B-16 Melanocarcinoma in mice. The class given is functional.
Data set [25] deals with Mus musculus. Nature of the data set: Effect of compound on total white blood cell count in BDG1 male mice, after intraperitoneal administration at a dose of 4.22 mg/kg on day 5. The class given is functional.
Data set [26] relates to Mus musculus. Nature of the data set: Activity of compound dose of 2 mg/kg/day against Murine B-16 Melanocarcinoma in mice. The data set is classed as functional.
Data set [27] deals with Mus musculus. Kind of data set: Effect of compound on total white blood cell count in BDG1 male mice, after intraperitoneal administration at a dose of 3.16 mg/kg on day 3. The class given is functional.
The subject of data set [28] is Mus musculus. Nature of the data set: Effect of compound on total white blood cell count in BDG1 male mice, after intraperitoneal administration at a dose of 7.5 mg/kg on day 7. The class given is functional.
Data set [29] concerns Mus musculus. Nature of the data set: Number of tumored survivors, 45 days after administration of compound at a dose of 1 mg/kg/day in mice. The data set is classed as functional.
The subject of data set [30] is Mus musculus. Kind of data set: Number of cured survivors, 45 days after administration of compound at a dose of 1 mg/kg/day in mice. The data set is classed as functional.
The subject of data set [31] is Mus musculus. Kind of data set: Effect of compound on total white blood cell count in BDG1 male mice, after intraperitoneal administration at a dose of 5.63 mg/kg on day 5. The class given is functional.
Data set [32] has as its system Mus musculus. Nature of the data set: Effect of compound on total white blood cell count in BDG1 male mice, after intraperitoneal administration at a dose of 3.16 mg/kg on day 7. The data set is classed as functional.
Data set [33] concerns Mus musculus. Nature of the data set: Effect of compound on total white blood cell count in BDG1 male mice, after intraperitoneal administration at a dose of 7.5 mg/kg on day 5. The class given is functional.
In data set [34] the test system is Mus musculus. Nature of the data set: Effect of compound on total white blood cell count in BDG1 male mice, after intraperitoneal administration at a dose of 7.5 mg/kg on day 3. The class given is functional.
For data set [35], the system named is Mus musculus. Kind of data set: Activity of compound dose of 8 mg/kg/day against Murine B-16 Melanocarcinoma in mice. The class given is functional.
The subject of data set [36] is Mus musculus. Kind of data set: Effect of compound on total white blood cell count in BDG1 male mice, after intraperitoneal administration at a dose of 4.22 mg/kg on day 7. The data set is classed as functional.
For data set [37], the system named is Mus musculus. Kind of data set: Number of tumored survivors, 45 days after administration of compound at a dose of 8 mg/kg/day in mice. The data set is classed as functional.
The subject of data set [38] is Mus musculus. Kind of data set: Effect of compound on total white blood cell count in BDG1 male mice, after intraperitoneal administration at a dose of 5.63 mg/kg on day 3. The data set is classed as functional.
The subject of data set [39] is Mus musculus. Nature of the data set: Effect of compound on total white blood cell count in BDG1 male mice, after intraperitoneal administration at a dose of 3.16 mg/kg on day 5. The data set is classed as functional.
Data set [40] concerns Mus musculus. Nature of the data set: Effect of compound on total white blood cell count in BDG1 male mice, after intraperitoneal administration at a dose of 4.22 mg/kg on day 3. The data set is classed as functional.
Data set [41] relates to Mus musculus. Kind of data set: Effect of compound on total white blood cell count in BDG1 male mice, after intraperitoneal administration at a dose of 5.63 mg/kg on day 7. The data set is classed as functional.
The species entered for data set [42] is Mus musculus. Kind of data set: Degree of leukopenia produced by compound is assessed form Percent change in white cells on day 3. The data set is classed as functional. In outline: as §3

For `COC12[C@@H]3N[C@@H]3CN1C1=C(C(=O)C(NCCCl)=C(C)C1=O)[C@@H]2COC(N)=O` (stereo partly specified), the Change is reported as -55% in the data set with Mus musculus [1]; -35% with Mus musculus [2]; -61% with Mus musculus [3]; -23% in the data set on Mus musculus [4]; -63% in the data set on Mus musculus [5]; -71% in the data set with Mus musculus [6]. Further, the T/C (commonly the result in the treated group divided by that in the control group, in per cent) with Mus musculus [7] is listed as 190%. Moreover, in data set [8], the selectivity ratio was found to be 8.

With `COC1=C(C)C(=O)C2=C(C1=O)[C@@H](COC(N)=O)[C@@]1(OC)[C@H]3N[C@H]3CN21` [MITOMYCIN A], the Change in the data set on Mus musculus [9] was -28%; with Mus musculus [11] it was -12%; with Mus musculus [12], 5%; with Mus musculus [13], -11%; in the data set with Mus musculus [14], -24%; with Mus musculus [15] it was -25%. Besides, the Change was -9% with Mus musculus [18], -15% in the data set with Mus musculus [19], -2% in the data set filed under Mus musculus [20] and 4% with Mus musculus [21]. Further, in the data set with Mus musculus [10], the minimal effective dose stood at 0.05 mg/kg. The E1/2 in the data set listed under Mus musculus [16] is reported as -0.21. The selectivity ratio in data set [8] was 64. The T/C with Mus musculus [17] was 180%.

`CO[C@@]12[C@H](COC(N)=O)C3=C(C(=O)C(C)=C(N)C3=O)N1C[C@@H]1N[C@@H]12` [MITOMYCIN]: the T/C in the data set with Mus musculus [22] is recorded as 122%; in the data set on Mus musculus [23], 193%; in the data set with Mus musculus [24], 136%; in the data set on Mus musculus [26], 159%; in the data set with Mus musculus [35], 164%; with Mus musculus [17], 178%. Also, the minimal effective dose with Mus musculus [10] is 0.2 mg/kg. Also, the Change is given as -53% with Mus musculus [25]; -48% with Mus musculus [27]; -53% in the data set with Mus musculus [28]; -58% in the data set with Mus musculus [31]; -38% with Mus musculus [32]; -67% with Mus musculus [33]. Also, the Change with Mus musculus [34] is reported as -58%; in the data set on Mus musculus [36], -1%; with Mus musculus [38], -57%; in the data set on Mus musculus [39] it was -42%; with Mus musculus [40], -55%; in the data set with Mus musculus [41] it was -26%. In addition, the Change in the data set filed under Mus musculus [42] is -42%. For the same compound, the Survivors in the data set on Mus musculus [29], in the data set on Mus musculus [30] and in the data set on Mus musculus [37] was 1 throughout. Further, in the data set listed under Mus musculus [16], the E1/2 is -0.45.
